# “Also recorded” adds a separate entry of the source.
# Tests used:
# T cell clone BDC-2.5 = experiment: IFN-γ response of T cell clone BDC-2.5; assay type: cell-based, NOD mouse; conditions: ChgA-derived peptides 5–500 μM; two experiments, single measurements (Fig. 6a,c)
# How it was run: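 Cultures held 2 × 10⁴ BDC-2.5 T cells and 2.5 × 10⁴ NOD peritoneal exudate cells as I-A^g7 APCs. Chromogranin A-derived peptides were added at 5–500 μM. Controls were beta cell tumor membrane preparation, a positive mimotope peptide and an irrelevant moth cytochrome c peptide. IFN-γ was measured by specific ELISA. Two experiments, single measurement per concentration. Stimulatory capacity was calculated relative to the reference peptide.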
# I-A^g7 = experiment: Peptide binding to I-A^g7; design: species or system NOD mouse; conditions: inhibition of bio-pHEL (11 μM) binding to soluble I-A^g7, pH 5.6, overnight, 21°C, ELISA; average of two experiments (Fig. 6b,c)
# How it was run: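 Soluble I-A^g7 carrying covalently linked pHEL, thrombin-treated to cleave the peptide linker. Diluted in PBS, captured on OX6-coated wells, washed. Bound probe detected with alkaline phosphatase–Extravidin and […]. Controls: mimotope peptide (positive), I-E^k-binding moth cytochrome c peptide (negative). Reported as percent of uninhibited probe binding.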
# BDC T cell clones [1] = experiment: In vitro activation of the BDC T cell clones; assay type: cell-based, NOD mouse
# How it was run: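 The three BDC clones (2 × 10⁴ responder cells each) were cultured with 2.5 × 10⁴ NOD peritoneal exudate cells as APCs. Soluble synthetic test peptides were titrated alongside a mimotope peptide and beta cell tumor membrane preparation as the control antigen. IFN-γ (ng/ml) was measured by specific ELISA. At least two separate experiments, single measurement at each peptide concentration.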
# BDC T cell clones [2] = conditions: presented in the context of I-A^g7; cited from earlier work
Substance,Stimulatory activity on BDC-2.5 (IFN-γ response) (T cell clone BDC-2.5),Binding to I-A^g7 (I-A^g7),other results
ED9: WD5 extended by the same 4 amino acids at the N-terminus (EDKRWSRMD),failed to stimulate BDC-2.5,did not bind to I-A^g7,
EE18: WE14 extended by 4 amino acids at the N-terminus (EDKRWSRMDQLAKELTAE),eliminated the BDC-2.5 response,no effect on I-A^g7 binding,
RLGLWVRME [pS3],,,Potency in activating the BDC clones relative to WE14 (BDC T cell clones [1]; pS3 vs synthetic WE14): at least 1000 fold
WA8: C-terminal truncation of WE14 (WSRMDQLA),decreasing stimulatory activity,,
WL11: WE14 truncated by 3 C-terminal amino acids (WSRMDQLAKEL),decreasing stimulatory activity,reduced binding to a level indistinguishable from the negative control peptide,
WSRMD [WD5],lacked any stimulatory activity,,
WSRMDQLAKELTAE [WE14],,"bound to I-A^g7, although not nearly as well as the pS3 mimotope; also recorded: bound I-A^g7","Activation of the BDC T cell clones (BDC T cell clones [1]; in vitro, presented by I-A^g7 APCs): activated the ChgA-specific T cell clones in vitro; also recorded: potently stimulated all three of the BDC clones; also recorded: the clones were activated; Potency relative to beta cell (tumor) antigen preparation (BDC T cell clones [1]; synthetic WE14 vs β-Mem): considerably less potent than the antigen preparation from the beta cell adenoma tumor"
"insulin: insulin, to which the BDC clones are not responsive",,,Response of BDC clones in vitro (BDC T cell clones [2]): not responsive

# — article PMC3166626 (Nature immunology, 2010)
